The text below walks through data of ChEMBL document CHEMBL4680084, “New β-Lactam Derivatives Modulate Cell Adhesion and Signaling Mediated by RGD-Binding and Leukocyte Integrins” (J Med Chem, 2016).

Data set [1] deals with T1, Integrin alpha-5/beta-1 (Homo sapiens, UniProt P05556+P08648). Put plainly: Antagonist activity at alpha5beta1 in human K562 cells assessed as reduction in cell adhesion to fibronectin pre-incubated for 30 mins before fibronectin and further incubated for 1 hr by nitrophenyl-N-acetyl-beta-D-glucosaminide substrate based chromogenic assay. In a few lines:
(§1)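 Compound or methanol vehicle pre-incubated with cells for 30 min at room temperature. Cells then plated on wells coated overnight at 4 °C with fibronectin 10 µg/mL (SK-MEL-24, K562, HT-29) or fibrinogen 10 µg/mL (MCF7, HEL). Seeding was 50,000 cells/well, or 100000 for HEL. Adhesion ran 1 h at room temperature. Wells washed with 1% BSA/PBS. Adherent cells read by hexosaminidase substrate, absorbance 405 nm. Quadruplicate, at least three repeats.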

The target in data set [2] is T2, Integrin alpha-V/beta-5 (Homo sapiens, UniProt P06756+P18084). The data set is described as follows: Antagonist activity at alphaVbeta5 in human MCF7 cells assessed as reduction in cell adhesion to fibrinogen pre-incubated for 30 mins before fibrinogen and further incubated for 1 hr by nitrophenyl-N-acetyl-beta-D-glucosaminide substrate based chromogenic assay. In a few lines: (§2)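 Compound or methanol vehicle pre-incubated with cells for 30 min at room temperature. Cells then plated on wells coated overnight at 4 °C with fibronectin 10 µg/mL (SK-MEL-24, K562, HT-29) or fibrinogen 10 µg/mL (MCF7, HEL). Seeding was 50,000 cells/well, or 100000 for HEL. Adhesion ran 1 h at room temperature. Wells washed with 1% BSA/PBS. Quadruplicate, at least three repeats.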

Another data set deals with SK-MEL-24. Put plainly: Toxicity in human SK-MEL-24 cells assessed as induction of cell necrosis and/or apoptosis incubated for 3 hrs by annexin V-PE and 7-AAD staining based by flow cytometry. The following applies: sk-mel-24, 3 h. In a few lines:
(§3)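 After 3 h incubation, cells resuspended in complete medium and stained with annexin V-PE/7-AAD reagent for 20 min at room temperature in the dark. Flow cytometry sorted cells into viable, early apoptotic and late apoptotic/necrotic populations.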
In general terms: A flow cytometer gives signals particle by particle.

The target in data set [3] is T1, Integrin alpha-5/beta-1. Put plainly: Agonist activity at alpha5beta1 in human K562 cells assessed as increase in cell adhesion to fibronectin pre-incubated for 30 mins before fibronectin and further incubated for 1 hr by nitrophenyl-N-acetyl-beta-D-glucosaminide substrate based chromogenic assay. In a few lines: as §1
The target in data set [4] is T3, Integrin alpha-V/beta-6 (Homo sapiens, UniProt P06756+P18564). The data set is described as follows: Agonist activity at alphaVbeta6 in human HT-29 cells assessed as increase in cell adhesion to fibronectin pre-incubated for 30 mins before fibronectin and further incubated for 1 hr by nitrophenyl-N-acetyl-beta-D-glucosaminide substrate based chromogenic assay. In a few lines:
as §1

The next data set concerns HT-29. The data set is described as follows: Toxicity in human HT-29 cells assessed as induction of cell necrosis and/or apoptosis incubated for 3 hrs by annexin V-PE and 7-AAD staining based by flow cytometry. To be noted: ht-29, 3 h. In a few lines: as §3
Data set [5] has as its target T3, Integrin alpha-V/beta-6. Put plainly: Antagonist activity at alphaVbeta6 in human HT-29 cells assessed as reduction in cell adhesion to fibronectin pre-incubated for 30 mins before fibronectin and further incubated for 1 hr by nitrophenyl-N-acetyl-beta-D-glucosaminide substrate based chromogenic assay. In a few lines:
as §2

For data set [6], the target named is T4, Integrin alpha-IIb/beta-3 (Homo sapiens, UniProt P05106+P08514). Put plainly: Agonist activity at alpha2bbeta3 in human HEL cells assessed as increase in cell adhesion to fibrinogen pre-incubated for 30 mins before fibrinogen and further incubated for 1 hr by nitrophenyl-N-acetyl-beta-D-glucosaminide substrate based chromogenic assay. In a few lines:
as §2

In another data set the test system is K562. Put plainly: Toxicity in human K562 cells assessed as induction of cell necrosis and/or apoptosis incubated for 3 hrs by annexin V-PE and 7-AAD staining based by flow cytometry. To be noted: k562, 3 h. In a few lines:
as §3

The target of data set [7] is T4, Integrin alpha-IIb/beta-3. The data set is described as follows: Antagonist activity at alpha2bbeta3 in human HEL cells assessed as reduction in cell adhesion to fibrinogen pre-incubated for 30 mins before fibrinogen and further incubated for 1 hr by nitrophenyl-N-acetyl-beta-D-glucosaminide substrate based chromogenic assay. In a few lines:
as §2

The next data set concerns MCF7. Put plainly: Toxicity in human MCF7 cells assessed as induction of cell necrosis and/or apoptosis incubated for 3 hrs by annexin V-PE and 7-AAD staining based by flow cytometry. The following applies: mcf7, 3 h. In a few lines:
as §3

Another data set has as its system HEL. Put plainly: Toxicity in human HEL cells assessed as induction of cell necrosis and/or apoptosis incubated for 3 hrs by annexin V-PE and 7-AAD staining based by flow cytometry. In a few lines:
as §3

Data set [8] deals with T5, Integrin alpha-L/beta-2 (LFA-1) (Homo sapiens, UniProt P05107+P20701). The data set is described as follows: Antagonist activity at alphaLbeta2 in human Jurkat E6.1 cells assessed as reduction in cell adhesion to ICAM1 pre-incubated for 30 mins before ICAM1 and further incubated for 30 mins by […]. In kind it is cell-based. In a few lines:
(§4)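 Jurkat E6.1 cells labelled with CellTracker green CMFDA (12.5 µM, 30 min, 37 °C), washed, then pre-incubated 30 min at 37 °C with compound or methanol. Plated at 500,000/well on VCAM-1 (α4β1) or ICAM-1 (αLβ2) coated wells (5 µg/mL) for 30 min at 37 °C. Cells lysed in 0.5% Triton X-100; fluorescence read Ex485/Em535. Quadruplicate, at least three repeats.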

The target of data set [9] is T6, Integrin alpha-4/beta-1 (Homo sapiens, UniProt P05556+P13612). Put plainly: Agonist activity at alpha4beta1 in human Jurkat E6.1 cells assessed as increase in cell adhesion to VCAM1 pre-incubated for 30 mins before VCAM1 and further incubated for 30 mins by […]. In kind it is cell-based. In a few lines:
as §4

In data set [10] the target is T7, Integrin alpha-V/beta-3 (Homo sapiens, UniProt P05106+P06756). Put plainly: Antagonist activity at alphaVbeta3 in human SK-MEL-24 cells assessed as reduction in cell adhesion to fibronectin pre-incubated for 30 mins before fibronectin and further incubated for 1 hr by nitrophenyl-N-acetyl-beta-D-glucosaminide substrate based chromogenic assay. In a few lines:
as §2

In data set [11] the target is T7, Integrin alpha-V/beta-3. Put plainly: Agonist activity at alphaVbeta3 in human SK-MEL-24 cells assessed as increase in cell adhesion to fibronectin pre-incubated for 30 mins before fibronectin and further incubated for 1 hr by nitrophenyl-N-acetyl-beta-D-glucosaminide substrate based chromogenic assay. In a few lines:
as §1

The target of data set [12] is T6, Integrin alpha-4/beta-1. Put plainly: Antagonist activity at alpha4beta1 in human Jurkat E6.1 cells assessed as reduction in cell adhesion to VCAM1 pre-incubated for 30 mins before VCAM1 and further incubated for 30 mins by […]. In kind it is cell-based.
In data set [13] the target is T2, Integrin alpha-V/beta-5. The data set is described as follows: Agonist activity at alphaVbeta5 in human MCF7 cells assessed as increase in cell adhesion to fibrinogen pre-incubated for 30 mins before fibrinogen and further incubated for 1 hr by nitrophenyl-N-acetyl-beta-D-glucosaminide substrate based chromogenic assay. In a few lines: as §1
Data set [14] has as its target T5, Integrin alpha-L/beta-2 (LFA-1). Put plainly: Agonist activity at alphaLbeta2 in human Jurkat E6.1 cells assessed as increase in cell adhesion to ICAM1 pre-incubated for 30 mins before ICAM1 and further incubated for 30 mins by […]. The data set is classed as cell-based. In a few lines:
as §4

Numbered stars: 1 amine (or outer) side, 2 acyl side, 3 side chain; on linkers, the order of the positions; unused ones are H or OH. Square brackets hold non-standard residues; d marks the D form. Peptide text beside a SMILES is read from it. * marks the point of attachment. X1 = O=C(Cc1ccc(N[*:1])cc1)[*:2]; NH(2-Me-phenyl) = Cc1ccccc1N*; CO = O=C([*:1])[*:2]

What is called IC50 is the point on the concentration scale where inhibition reaches its midpoint. Usually EC50 stands for the concentration at which the effect is half-maximal.

T1 sequence (P05556 21-798 limits assumed): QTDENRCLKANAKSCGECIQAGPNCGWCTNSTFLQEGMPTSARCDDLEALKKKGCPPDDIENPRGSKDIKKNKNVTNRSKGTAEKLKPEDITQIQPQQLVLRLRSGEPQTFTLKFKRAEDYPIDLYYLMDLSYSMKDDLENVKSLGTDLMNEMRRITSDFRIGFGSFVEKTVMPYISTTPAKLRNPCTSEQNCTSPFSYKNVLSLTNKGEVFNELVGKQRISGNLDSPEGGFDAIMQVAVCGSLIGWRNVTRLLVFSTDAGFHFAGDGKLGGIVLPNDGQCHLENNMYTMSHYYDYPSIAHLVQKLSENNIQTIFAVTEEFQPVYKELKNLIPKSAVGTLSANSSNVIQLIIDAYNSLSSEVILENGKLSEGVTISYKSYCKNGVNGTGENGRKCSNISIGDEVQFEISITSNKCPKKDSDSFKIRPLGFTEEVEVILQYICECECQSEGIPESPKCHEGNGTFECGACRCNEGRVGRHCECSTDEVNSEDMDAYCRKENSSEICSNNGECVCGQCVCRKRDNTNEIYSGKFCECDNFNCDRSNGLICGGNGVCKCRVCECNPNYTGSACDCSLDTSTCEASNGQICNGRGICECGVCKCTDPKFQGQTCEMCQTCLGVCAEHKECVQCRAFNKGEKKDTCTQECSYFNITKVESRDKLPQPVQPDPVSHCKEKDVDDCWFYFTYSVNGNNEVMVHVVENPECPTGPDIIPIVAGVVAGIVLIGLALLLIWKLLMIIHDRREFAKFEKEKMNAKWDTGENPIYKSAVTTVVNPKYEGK
T1 sequence (P08648 42-894 limits assumed): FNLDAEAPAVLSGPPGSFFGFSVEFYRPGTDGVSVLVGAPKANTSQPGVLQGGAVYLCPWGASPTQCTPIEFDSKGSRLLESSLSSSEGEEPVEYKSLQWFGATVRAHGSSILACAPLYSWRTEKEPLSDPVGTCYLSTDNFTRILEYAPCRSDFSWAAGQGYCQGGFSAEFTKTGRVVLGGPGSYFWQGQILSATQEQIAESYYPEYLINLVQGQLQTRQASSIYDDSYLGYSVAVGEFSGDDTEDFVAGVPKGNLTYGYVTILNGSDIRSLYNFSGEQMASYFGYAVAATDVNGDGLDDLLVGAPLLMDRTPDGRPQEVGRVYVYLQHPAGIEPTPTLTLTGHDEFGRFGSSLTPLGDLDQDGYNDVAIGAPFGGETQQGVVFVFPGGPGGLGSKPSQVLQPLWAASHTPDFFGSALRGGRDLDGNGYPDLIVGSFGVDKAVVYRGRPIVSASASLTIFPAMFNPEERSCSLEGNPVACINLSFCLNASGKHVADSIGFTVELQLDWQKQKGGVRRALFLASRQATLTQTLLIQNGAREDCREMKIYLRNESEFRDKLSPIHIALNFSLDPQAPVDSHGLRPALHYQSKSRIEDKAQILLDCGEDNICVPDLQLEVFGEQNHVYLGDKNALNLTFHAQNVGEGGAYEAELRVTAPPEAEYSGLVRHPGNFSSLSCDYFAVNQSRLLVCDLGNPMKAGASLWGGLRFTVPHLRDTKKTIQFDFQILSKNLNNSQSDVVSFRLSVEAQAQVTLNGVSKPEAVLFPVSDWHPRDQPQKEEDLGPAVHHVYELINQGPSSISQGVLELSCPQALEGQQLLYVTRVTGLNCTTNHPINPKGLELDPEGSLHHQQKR
T1 sequence (P08648 895-1049 limits assumed): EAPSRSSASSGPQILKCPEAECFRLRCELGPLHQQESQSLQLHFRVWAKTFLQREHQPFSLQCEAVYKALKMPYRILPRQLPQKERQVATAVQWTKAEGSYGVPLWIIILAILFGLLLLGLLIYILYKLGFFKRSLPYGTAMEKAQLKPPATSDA
T5 sequence (P20701 whole entry): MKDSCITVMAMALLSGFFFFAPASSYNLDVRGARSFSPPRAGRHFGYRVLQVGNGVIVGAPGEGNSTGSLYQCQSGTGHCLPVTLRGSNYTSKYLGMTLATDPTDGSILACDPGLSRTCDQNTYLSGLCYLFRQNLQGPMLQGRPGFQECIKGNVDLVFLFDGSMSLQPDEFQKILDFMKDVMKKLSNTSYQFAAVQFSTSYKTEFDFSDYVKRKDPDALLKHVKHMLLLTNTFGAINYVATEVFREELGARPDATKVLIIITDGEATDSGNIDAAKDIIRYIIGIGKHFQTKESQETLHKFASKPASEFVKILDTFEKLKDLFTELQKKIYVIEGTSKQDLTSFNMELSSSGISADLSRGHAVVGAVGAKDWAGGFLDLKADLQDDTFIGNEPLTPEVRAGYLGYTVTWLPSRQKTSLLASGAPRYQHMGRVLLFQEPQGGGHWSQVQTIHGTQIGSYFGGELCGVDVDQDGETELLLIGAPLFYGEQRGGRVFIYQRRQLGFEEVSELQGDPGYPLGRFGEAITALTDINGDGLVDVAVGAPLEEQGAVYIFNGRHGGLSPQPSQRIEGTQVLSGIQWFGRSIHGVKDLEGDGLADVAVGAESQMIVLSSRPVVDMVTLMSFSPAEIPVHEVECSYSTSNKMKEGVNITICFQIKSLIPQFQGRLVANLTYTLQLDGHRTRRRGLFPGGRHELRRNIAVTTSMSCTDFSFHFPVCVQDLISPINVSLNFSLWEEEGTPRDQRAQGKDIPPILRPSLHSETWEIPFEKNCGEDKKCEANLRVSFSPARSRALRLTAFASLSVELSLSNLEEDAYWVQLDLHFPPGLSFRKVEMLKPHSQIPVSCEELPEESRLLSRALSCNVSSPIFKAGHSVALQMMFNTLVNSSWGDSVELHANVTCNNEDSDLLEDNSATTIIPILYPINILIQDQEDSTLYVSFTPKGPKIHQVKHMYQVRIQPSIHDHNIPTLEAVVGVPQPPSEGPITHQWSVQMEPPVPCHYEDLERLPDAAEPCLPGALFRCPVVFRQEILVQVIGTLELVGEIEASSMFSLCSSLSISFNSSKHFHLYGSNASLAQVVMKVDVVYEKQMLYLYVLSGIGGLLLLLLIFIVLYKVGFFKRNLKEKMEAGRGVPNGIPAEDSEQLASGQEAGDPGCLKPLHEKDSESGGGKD
T5 sequence (P05107 whole entry): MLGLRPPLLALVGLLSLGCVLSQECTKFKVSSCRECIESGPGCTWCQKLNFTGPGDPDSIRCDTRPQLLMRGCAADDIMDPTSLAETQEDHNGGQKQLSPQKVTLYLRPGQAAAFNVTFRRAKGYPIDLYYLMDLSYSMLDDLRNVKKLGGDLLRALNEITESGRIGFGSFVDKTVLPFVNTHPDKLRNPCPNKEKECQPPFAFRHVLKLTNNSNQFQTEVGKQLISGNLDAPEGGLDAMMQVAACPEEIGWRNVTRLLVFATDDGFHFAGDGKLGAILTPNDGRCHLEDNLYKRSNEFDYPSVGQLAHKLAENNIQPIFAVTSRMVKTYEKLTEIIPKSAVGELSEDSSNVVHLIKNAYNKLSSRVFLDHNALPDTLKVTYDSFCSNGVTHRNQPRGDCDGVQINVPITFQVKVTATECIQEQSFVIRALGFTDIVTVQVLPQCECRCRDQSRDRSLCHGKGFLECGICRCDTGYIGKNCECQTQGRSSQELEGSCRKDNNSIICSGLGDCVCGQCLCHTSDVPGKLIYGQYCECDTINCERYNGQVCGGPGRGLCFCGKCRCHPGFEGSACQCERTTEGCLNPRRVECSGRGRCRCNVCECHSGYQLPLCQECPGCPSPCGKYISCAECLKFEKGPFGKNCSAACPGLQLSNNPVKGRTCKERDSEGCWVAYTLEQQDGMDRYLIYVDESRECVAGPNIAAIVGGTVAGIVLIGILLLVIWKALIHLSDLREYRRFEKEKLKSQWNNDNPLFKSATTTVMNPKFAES

For the molecule Ac-DRLDS-OH, the IC50 on Integrin alpha-5/beta-1 [1] was over 5 µM; at Integrin alpha-V/beta-5 [2], 2.28 µM; on Integrin alpha-V/beta-6 [5] it was over 5 µM; in data set [7], over 5 µM. The Activity entry with SK-MEL-24, in the data set with HT-29, in the data set on K562, in the data set on MCF7 and in the data set on HEL was “Non-Toxic” each time. Moreover, the EC50 (on Integrin alpha-5/beta-1 [3]; on Integrin alpha-V/beta-6 [4]; in data set [6]) was over 5 µM throughout.
On to `Cc1ccccc1NC(=O)Nc1ccc(CC(=O)N[C@@H](CC(C)C)C(=O)N[C@@H](CC(=O)O)C(=O)N[C@H](C(=O)N2CCC[C@H]2C(=O)O)C(C)C)cc1` ({NH(2-Me-phenyl)-CO}-[X1]LDVP-OH), for which the Activity result in the data set on SK-MEL-24, in the data set on HT-29, in the data set with K562, with MCF7 and with HEL was “Non-Toxic” throughout. Besides, in [8], the IC50 worked out at 0.00084 µM.
For the molecule `O=C(O)CC1CC(=O)N1C(=O)NCc1ccccc1` (stereo not drawn), the half-maximal inhibitory concentration (IC50) was 0.417 µM on Integrin alpha-5/beta-1 [1]; over 5 µM on Integrin alpha-V/beta-5 [2]; over 5 µM in data set [8]; over 5 µM on Integrin alpha-V/beta-3 [10]; over 5 µM at Integrin alpha-4/beta-1 [12]; over 5 µM at Integrin alpha-V/beta-6 [5]. The IC50 in [7] was over 5 µM. In addition, the Activity entry in the data set with SK-MEL-24, in the data set on HT-29, in the data set on K562, with MCF7 and in the data set with HEL was “Non-Toxic” each time. Also, the half-maximal effective concentration (EC50) (on Integrin alpha-4/beta-1 [9]; on Integrin alpha-V/beta-6 [4]; at Integrin alpha-V/beta-3 [11]; on Integrin alpha-V/beta-5 [13]; in data set [6]; in [14]) was over 5 µM in each case.
Take `NCc1ccc(NC(=O)N2C(=O)C[C@H]2C(=O)O)cc1.O=C(O)C(F)(F)F`: the IC50 (on Integrin alpha-V/beta-5 [2]; in [8]; at Integrin alpha-V/beta-3 [10]; on Integrin alpha-4/beta-1 [12]; on Integrin alpha-V/beta-6 [5]; in data set [7]) was over 5 µM in each case. The Activity entry with SK-MEL-24, in the data set on HT-29, with K562, with MCF7 and in the data set on HEL was “Non-Toxic” throughout. Moreover, the concentration giving a half-maximal response (EC50) (at Integrin alpha-4/beta-1 [9]; at Integrin alpha-V/beta-6 [4]; at Integrin alpha-V/beta-3 [11]; on Integrin alpha-V/beta-5 [13]; in [6]; in data set [14]) was over 5 µM throughout.
